Key:
Type in all cases: functional
Rattus norvegicus [1] = test: Amount of triglycerides in obese Zucker rats after 1 week of treatment at a dose of 0 mg/kg/day
Procedure, shortened: (§1)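 Female Zucker fatty rats [Crl:(Zuc)-faBR], 10–12 weeks old (400–500 g), dosed once daily by oral gavage in 20% EtOH/80% PEG-200 for up to 14 days. After a 6-h fast, serum was taken pre-dose, at day 7 (orbital venous plexus, O2/CO2 anaesthesia) and at day 14 (cardiac puncture), stored at −80 °C, and assayed on a Hitachi 912 automatic analyzer. Mean ± SEM.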

Rattus norvegicus [2] = test: Amount of nonesterified fatty acids in obese Zucker rats at pre-treatment at a dose of 0 mg/kg/day; procedure, shortened: as §1
Rattus norvegicus [3] = test: Amount of nonesterified fatty acids in obese Zucker rats after 2 weeks of treatment at a dose of 0 mg/kg/day; procedure, shortened: as §1
Rattus norvegicus [4] = test: Amount of non-HDL-cholesterol in obese Zucker rats after 1 week of treatment at a dose of 30 mg/kg/day
Procedure, shortened: (§2)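 Female Zucker fatty rats [Crl:(Zuc)-faBR], 10–12 weeks old (400–500 g), dosed once daily by oral gavage in 20% EtOH/80% PEG-200 (dose volume 0.25% of body weight). Rats were fasted 6 h and bled before dosing and at day 7 (orbital plexus), and at day 14 (cardiac puncture). Serum cholesterol fractions came from Superose 6 gel-filtration lipoprotein profiles (% peak area × serum total cholesterol). Values are mean ± SEM.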

Rattus norvegicus [5] = test: Amount of HDL-cholesterol in obese Zucker rats after 1 week of treatment at a dose of 0 mg/kg/day; procedure, shortened: as §2
Rattus norvegicus [6] = test: Amount of glucose in obese Zucker rats after 2 weeks of treatment at a dose of 0 mg/kg/day
Procedure, shortened: (§3)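 Female Zucker fatty rats [Crl:(Zuc)-faBR], 10–12 weeks old (400–500 g), gavaged daily with vehicle (20% EtOH/80% PEG-200, 0.25% of body weight) or compound. After a 6-h fast, blood glucose was read by glucometer from tail-prick blood of unanesthetized rats before dosing and after 1 and 2 weeks. Values are mean ± SEM.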

Rattus norvegicus [7] = test: Amount of HDL-cholesterol in obese Zucker rats at pre-treatment at a dose of 100 mg/kg/day; procedure, shortened: as §2
Rattus norvegicus [8] = test: Amount of insulin in obese Zucker rats after 2 weeks of treatment at a dose of 10 mg/kg/day
Procedure, shortened: (§4)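 Female obese Zucker rats [Crl:(Zuc)-faBR], 400–500 g, given daily oral gavage in 20% EtOH/80% PEG-200 for up to 14 days. After a 6-h fast, serum was collected pretreatment and at day 7 (orbital bleed) and day 14 (cardiac puncture) and stored at -80 °C. Insulin was measured by ELISA. Values are mean ± SEM.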

Rattus norvegicus [9] = test: Amount of non-HDL-cholesterol in obese Zucker rats after 2 weeks of treatment at a dose of 30 mg/kg/day
Procedure, shortened: (§5)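 Female obese Zucker fatty rats [Crl:(Zuc)-faBR], 10–12 weeks old (400–500 g), on chow. Compound in 20% EtOH/80% PEG-200 (v/v) given by daily oral gavage. After a 6-h fast, serum was taken before dosing and at 7 days (orbital plexus), and at 14 days (cardiac puncture). Lipoprotein cholesterol came from Superose 6HR gel-filtration profiles × serum total cholesterol. Mean ± SEM.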

Rattus norvegicus [10] = test: Amount of glucose in obese Zucker rats after 2 weeks of treatment at a dose of 3 mg/kg/day; procedure, shortened: as §3
Rattus norvegicus [11] = test: Amount of insulin in obese Zucker rats at pre-treatment at a dose of 3 mg/kg/day; procedure, shortened: as §4
Rattus norvegicus [12] = test: Percentage change of non-HDL cholesterol levels in obese female Zucker rats after 1 week of pre-treatment at a dose of 100 mg/kg/day
Procedure, shortened: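 Female Zucker fatty rats [Crl:(Zuc)-faBR], 10–12 weeks old (400–500 g), acclimated 7 days and fed rodent chow. Dosed once daily by oral gavage in 20% EtOH/80% PEG-200 (v/v), at 0.25% of body weight, for 2 weeks. Blood taken after a 6-h fast: orbital plexus before dosing and at day 7, cardiac puncture at day 14. Serum lipoprotein cholesterol measured by Superose 6 gel filtration with on-line cholesterol detection. Values are % change from pretreatment, mean ± SEM.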

Rattus norvegicus [13] = test: Amount of triglycerides in obese Zucker rats after 1 week of treatment at a dose of 10 mg/kg/day; procedure, shortened: as §1
Rattus norvegicus [14] = test: Amount of glucose in obese Zucker rats at pre-treatment at a dose of 100 mg/kg/day; procedure, shortened: as §3
Rattus norvegicus [15] = test: Amount of triglycerides in obese Zucker rats after 2 weeks of treatment at a dose of 3 mg/kg/day; procedure, shortened: as §1
Rattus norvegicus [16] = test: Amount of HDL-cholesterol in obese Zucker rats after 1 week of treatment at a dose of 100 mg/kg/day; procedure, shortened: as §2
Rattus norvegicus [17] = test: Amount of nonesterified fatty acids in obese Zucker rats at pre-treatment at a dose of 30 mg/kg/day; procedure, shortened: as §1
Rattus norvegicus [18] = test: Amount of HDL-cholesterol in obese Zucker rats at pre-treatment at a dose of 10 mg/kg/day; procedure, shortened: as §2
Rattus norvegicus [19] = test: Amount of insulin in obese Zucker rats after 2 weeks of treatment at a dose of 3 mg/kg/day; procedure, shortened: as §4
Rattus norvegicus [20] = test: Amount of triglycerides in obese Zucker rats at pre-treatment at a dose of 3 mg/kg/day; procedure, shortened: as §1
Rattus norvegicus [21] = test: Amount of nonesterified fatty acids in obese Zucker rats after 2 weeks of treatment at a dose of 10 mg/kg/day; procedure, shortened: as §1
Rattus norvegicus [22] = test: Amount of non-HDL-cholesterol in obese Zucker rats at pre-treatment at a dose of 3 mg/kg/day; procedure, shortened: as §5
Rattus norvegicus [23] = test: Amount of glucose in obese Zucker rats at pre-treatment at a dose of 10 mg/kg/day; procedure, shortened: as §3
Rattus norvegicus [24] = test: Amount of nonesterified fatty acids in obese Zucker rats after 1 week of treatment at a dose of 30 mg/kg/day; procedure, shortened: as §1
Rattus norvegicus [25] = test: Amount of insulin in obese Zucker rats after 1 week of treatment at a dose of 3 mg/kg/day; procedure, shortened: as §4
Rattus norvegicus [26] = test: Amount of insulin in obese Zucker rats at pre-treatment at a dose of 10 mg/kg/day; procedure, shortened: as §4
Rattus norvegicus [27] = test: Amount of glucose in obese Zucker rats after 1 week of treatment at a dose of 100 mg/kg/day; procedure, shortened: as §3
Rattus norvegicus [28] = test: Amount of triglycerides in obese Zucker rats after 1 week of treatment at a dose of 3 mg/kg/day; procedure, shortened: as §1
Rattus norvegicus [29] = test: Amount of triglycerides in obese Zucker rats at pre-treatment at a dose of 10 mg/kg/day; procedure, shortened: as §1
Rattus norvegicus [30] = test: Amount of nonesterified fatty acids in obese Zucker rats at pre-treatment at a dose of 3 mg/kg/day; procedure, shortened: as §1
Rattus norvegicus [31] = test: Amount of non-HDL-cholesterol in obese Zucker rats after 1 week of treatment at a dose of 10 mg/kg/day; procedure, shortened: as §2
Rattus norvegicus [32] = test: Amount of insulin in obese Zucker rats after 1 week of treatment at a dose of 100 mg/kg/day; procedure, shortened: as §4
Rattus norvegicus [33] = test: Amount of HDL-cholesterol in obese Zucker rats after 1 week of treatment at a dose of 10 mg/kg/day; procedure, shortened: as §2
Rattus norvegicus [34] = test: Amount of nonesterified fatty acids in obese Zucker rats after 2 weeks of treatment at a dose of 3 mg/kg/day; procedure, shortened: as §1
Rattus norvegicus [35] = test: Amount of triglycerides in obese Zucker rats at pre-treatment at a dose of 30 mg/kg/day; procedure, shortened: as §1

Row | Structure (SMILES) | Activity (Rattus norvegicus [1]) | Activity (Rattus norvegicus [2]) | Activity (Rattus norvegicus [3]) | Activity (Rattus norvegicus [4]) | Activity (Rattus norvegicus [5]) | Activity (Rattus norvegicus [6]) | Activity (Rattus norvegicus [7]) | Activity (Rattus norvegicus [8]) | Activity (Rattus norvegicus [9]) | Activity (Rattus norvegicus [10]) | Activity (Rattus norvegicus [11]) | Change (Rattus norvegicus [12]) | Activity (Rattus norvegicus [13]) | Activity (Rattus norvegicus [14]) | Activity (Rattus norvegicus [15]) | Activity (Rattus norvegicus [16]) | Activity (Rattus norvegicus [17]) | Activity (Rattus norvegicus [18]) | Activity (Rattus norvegicus [19]) | Activity (Rattus norvegicus [20]) | further results
1 | CC(C)(CCCCC(=O)CCCCC(C)(C)C(=O)O)C(=O)O | 1333 mg/dL | 1.5 mg/dL | 1.4 mg/dL | 37 mg/dL | 39 mg/dL | 118 mg/dL | 38 mg/dL | 8.9 ng/mL | 43 mg/dL | 103 mg/dL | 10.4 ng/mL | -62% | 692 mg/dL | 110 mg/dL | 857 mg/dL | 66 mg/dL | 1.4 mg/dL | 37 mg/dL | 8.6 ng/mL | 996 mg/dL | Activity (Rattus norvegicus [21]): 1.5 mg/dL; Activity (Rattus norvegicus [22]): 32 mg/dL; Activity (Rattus norvegicus [23]): 113 mg/dL; Activity (Rattus norvegicus [24]): 1 mg/dL; Activity (Rattus norvegicus [25]): 10.7 ng/mL; Activity (Rattus norvegicus [26]): 10.6 ng/mL; Activity (Rattus norvegicus [27]): 113 mg/dL; Activity (Rattus norvegicus [28]): 775 mg/dL; Activity (Rattus norvegicus [29]): 1143 mg/dL; Activity (Rattus norvegicus [30]): 1.5 mg/dL; Activity (Rattus norvegicus [31]): 26 mg/dL; Activity (Rattus norvegicus [32]): 9 ng/mL; Activity (Rattus norvegicus [33]): 47 mg/dL; Activity (Rattus norvegicus [34]): 1.5 mg/dL; Activity (Rattus norvegicus [35]): 1242 mg/dL
2 | CC(C)(CCCCCC(=O)CCCCCC(C)(C)C(=O)O)C(=O)O | 1119 mg/dL | 1.3 mg/dL | 1.3 mg/dL | 14 mg/dL | 66 mg/dL | 120 mg/dL | 66 mg/dL | 9.1 ng/mL | 30 mg/dL | 124 mg/dL | 8.6 ng/mL | -98% | 553 mg/dL | 117 mg/dL | 833 mg/dL | 100 mg/dL | 1.3 mg/dL | 86 mg/dL | 7.3 ng/mL | 905 mg/dL | Activity (Rattus norvegicus [21]): 0.95 mg/dL; Activity (Rattus norvegicus [22]): 22 mg/dL; Activity (Rattus norvegicus [23]): 120 mg/dL; Activity (Rattus norvegicus [24]): 0.88 mg/dL; Activity (Rattus norvegicus [25]): 10 ng/mL; Activity (Rattus norvegicus [26]): 9.9 ng/mL; Activity (Rattus norvegicus [27]): 92 mg/dL; Activity (Rattus norvegicus [28]): 995 mg/dL; Activity (Rattus norvegicus [29]): 863 mg/dL; Activity (Rattus norvegicus [30]): 1.3 mg/dL; Activity (Rattus norvegicus [31]): 22 mg/dL; Activity (Rattus norvegicus [32]): 6.4 ng/mL; Activity (Rattus norvegicus [33]): 136 mg/dL; Activity (Rattus norvegicus [34]): 1 mg/dL; Activity (Rattus norvegicus [35]): 982 mg/dL
3 | CC(C)(CO)CCCCC(=O)CCCCC(C)(C)CO | 1114 mg/dL | 1.2 mg/dL | 1.6 mg/dL | 28 mg/dL | 39 mg/dL | 116 mg/dL | 45 mg/dL | 7.8 ng/mL | 38 mg/dL | 103 mg/dL | 8.8 ng/mL | -23% | 602 mg/dL | 114 mg/dL | 781 mg/dL | 78 mg/dL | 1.4 mg/dL | 46 mg/dL | 7.8 ng/mL | 755 mg/dL | Activity (Rattus norvegicus [21]): 1 mg/dL; Activity (Rattus norvegicus [22]): 24 mg/dL; Activity (Rattus norvegicus [23]): 112 mg/dL; Activity (Rattus norvegicus [24]): 1.1 mg/dL; Activity (Rattus norvegicus [25]): 7.5 ng/mL; Activity (Rattus norvegicus [26]): 8.4 ng/mL; Activity (Rattus norvegicus [27]): 120 mg/dL; Activity (Rattus norvegicus [28]): 800 mg/dL; Activity (Rattus norvegicus [29]): 777 mg/dL; Activity (Rattus norvegicus [30]): 1.1 mg/dL; Activity (Rattus norvegicus [31]): 21 mg/dL; Activity (Rattus norvegicus [32]): 10.9 ng/mL; Activity (Rattus norvegicus [33]): 52 mg/dL; Activity (Rattus norvegicus [34]): 1.6 mg/dL; Activity (Rattus norvegicus [35]): 998 mg/dL

Reference: ChEMBL document CHEMBL1137992, “Long hydrocarbon chain keto diols and diacids that favorably alter lipid disorders in vivo” (J Med Chem, 2004)
